Source: the array DNA melting data of Ke et al. (doi:10.1101/2024.01.08.574731)

Columns and labels:
[1] = melting temperature; fluorescence melt of hairpins on a sequencing array, two-state fit, raised by 9.35 °C to match UV melts; details: sodium 0.088 M
How it was run: (§1)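 Bootstrapped two-state fits yielded melting temperature and folding enthalpy for library hairpins. Cy3 fluorescence, with annealed Cy3 and quencher oligos, was imaged on a sequenced MiSeq flow cell in 50 mM Na-HEPES pH 8.0, 25 mM NaCl in 2.5 °C steps up to 60 °C, and normalised to pre-quench Cy3 and to control constructs. Four replicates were combined by inverse variance, and fitted temperatures were raised by 9.35 °C to match UV melts.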

[2] = folding enthalpy; higher = less favourable; fluorescence melt of hairpins on a sequencing array, two-state fit; details: sodium 0.088 M
How it was run: as §1

Sequence	Tm [1] [°C]	folding enthalpy [2] [kcal/mol]
GCTTACCGAAAGGTAGC (((.(((....))))))	53	-19.8
GCTTACGAAAGTAAAGC ((((((....))).)))	49.6	-23.8
GCTTACGAAAGTAGAAGC ((((((....)))..)))	38.2	-24.3
GCTTACGAAAGTATAAGC ((((((....)))..)))	38.3	-28.6
GCTTACGGAAACGTAGGC ((.((((....)))).))	50	-27.2
GCTTAGCGAAAGCAATGC ((.(.((....)).).))	31.9	-11.7
GCTTAGCGAAAGCACAGC (((..((....))..)))	38.6	-15.8
GCTTAGCGAAAGCCAGGC ((.(.((....)).).))	34.5	-12.6
GCTTAGCGAAAGCGAAGC ((((.((....)).))))	60.8	-22.4
GCTTAGCGAAAGCGATGC ((.(.((....)).).))	59.5	-18.6
GCTTAGCGAAAGCGCAGC (((..((....))..)))	46.9	-17.6
GCTTAGCGAAAGCTCAGC (((.(((....))).)))	49.1	-33.7
GCTTAGCGAAAGCTGAGC (((.(((....))).)))	57.6	-45.6
GCTTAGCGAAAGCTGCGC ((..(((....)))..))	54.9	-19.3
GCTTAGCGAAAGCTGGGC ((..(((....)))..))	51.8	-20.1
GCTTAGCGAAAGCTGTGC ((..(((....)))..))	39.7	-16.4
GCTTAGTCGAAAGACAGC (((..(((....))))))	40.3	-17.2
GCTTATCGAAAGATGAGC (((.(((....))).)))	50.6	-54.6
GCTTATCGAAAGATTAGC (((.(((....))).)))	44.8	-35.9
GCTTATGGAAACGTAAGC (((((.(....).)))))	45.1	-44
GCTTCAGGAAACCGAAGC (((((.(....).)))))	46.3	-35.9
GCTTCCCCGAAAGGGAGC (((..(((....))))))	46.6	-19.2
GCTTCCGAAAGGAAAGC ((((((....))).)))	54.3	-38.7

Sequence	Tm [1] [°C]	folding enthalpy [2] [kcal/mol]
GCTTCCGAAAGGACTAGC ((((((....)))..)))	35.7	-16.2
GCTTCCGAAAGGAGAAGC ((((((....)))..)))	45.7	-25.6
GCTTCCGAAAGGATCAGC ((((((....)))..)))	34	-21.7
GCTTCCTCGAAAGAGAGC (((..(((....))))))	28.9	-12.7
GCTTCGCGAAAGCAAAGC ((((.((....)).))))	57.3	-23.8
GCTTCGCGAAAGCCACGC ((.(.((....)).).))	27.8	-8.03
GCTTCGCGAAAGCCTAGC (((..((....))..)))	37.4	-14.7
GCTTCGCGAAAGCGAGC (((.(((....))))))	61.4	-15.6
GCTTCGCGAAAGCGCTGC ((..(((....)))..))	41.4	-22.9
GCTTCGCGAAAGCGGTGC ((..(((....)))..))	49.3	-14.6
GCTTCGCGAAAGCGTGGC ((..(((....)))..))	53.3	-17.4
GCTTCGCGAAAGCTAGGC ((.(.((....)).).))	35.2	-17.3
GCTTCGGGAAACCGGAGC (((.(((....))).)))	56.5	-41.5
GCTTCTCGAAAGAGGAGC (((.(((....))).)))	56.1	-36.1
GCTTCTCGAAAGAGTAGC (((.(((....))).)))	47.9	-31.1
GCTTCTGGAAACAAAAGC ((((.((....)).))))	28.8	-13.1
GCTTCTTCGAAAGAAAGC (((..(((....))))))	30.3	-16
GCTTGAGGAAACTCGAGC (((.(((....))).)))	51.5	-41.5
GCTTGATCGAAAGATAGC (((..(((....))))))	29.4	-17.7
GCTTGCCGAAAGGCCAGC (((.(((....))).)))	54.1	-27.9
GCTTGCGAAAGCAAAGC ((((((....))).)))	61.4	-22.8
GCTTGCGAAAGCAAGAGC ((((((....)))..)))	56.3	-12.3
GCTTGCGAAAGCAGGAGC ((((((....)))..)))	51.4	-14.3

Sequence	Tm [1] [°C]	folding enthalpy [2] [kcal/mol]
GCTTGGCGAAAGCAAAGC ((((.((....)).))))	63.7	-36.5
GCTTGGCGAAAGCCACGC ((.((((....)))).))	58.5	-19
GCTTGGCGAAAGCGTAGC (((..((....))..)))	39.6	-16.2
GCTTGGGCGAAAGCCAGC (((..(((....))))))	48.6	-12.9
GCTTGGGGAAACCTAAGC ((((.((....)).))))	47.8	-32.1
GCTTGTCGAAAGACGAGC (((.(((....))).)))	61.3	-36.9
GCTTGTGCGAAAGCAAGC (((..(((....))))))	46.5	-22.9
GCTTGTGGAAACATAGGC ((.(.((....)).).))	32	-14.7
GCTTTACCGAAAGGTAGC (((..(((....))))))	37.7	-13
GCTTTACGAAAGTAGAGC (((.(((....))).)))	49.4	-38.9
GCTTTCCGAAAGGATAGC (((.(((....))).)))	51.5	-35.9
GCTTTCGAAAGAACAGC ((((((....))).)))	36.8	-23.7
GCTTTCGGAAACAAAAGC (((((.(....).)))))	35.5	-23.9
GCTTTGCGAAAGCACCGC ((..(((....)))..))	39.2	-12.4
GCTTTGCGAAAGCGCAGC (((..((....))..)))	38.7	-11.8
GCTTTGCGAAAGCTACGC ((.(.((....)).).))	45.4	-13.2
GCTTTGGGAAACTGAAGC ((((..(....)..))))	35.2	-31.6
GCTTTTGGAAACAAAAGC (((((((....)))))))	61.5	-42.2
GCTTTTGGAAACAGAAGC ((((.((....)).))))	41.4	-25.1
GGAAAAACGAAAGTTTCC (((..(((....))))))	35.6	-14.9
GGAAACGAAAGTTACTCC ((((((....)))..)))	22.8	-10.2
GGAAACGAAAGTTCGTCC ((((((....)))..)))	24.8	-13
GGAAACGAAAGTTGTCC ((((((....))).)))	31.5	-18.2

Sequence	Tm [1] [°C]	folding enthalpy [2] [kcal/mol]
GGAAACGGAAACGTTTCC (((((((....)))))))	64.8	-45.5
GGAAAGGGAAACCTCTCC (((.(((....))).)))	33	-14.8
GGAAAGGGAAACCTTCCC ((.((((....)))).))	33.3	-19.3
GGAAAGGGAAACCTTTCC (((((((....)))))))	55.8	-41.9
GGAAATGAAAATTTCC ((((((....))))))	48.8	-29.2
GGAACACGAAAGTGGTCC (((.(((....))).)))	60.7	-31.7
GGAACAGGAAACCGTTCC (((((.(....).)))))	45.5	-31.7
GGAACAGGAAACTGTCCC ((.((((....)))).))	39.9	-23.1
GGAACAGGAAACTGTTTC (.(((((....))))).)	44.4	-31.7
GGAACCACGAAAGTGTCC (((..(((....))))))	28.1	-11.2
GGAACCCGAAAGGGATCC (((.(((....))).)))	54.5	-28
GGAACCCGAAAGGGCTCC (((.(((....))).)))	54.5	-32.4
GGAACCGAAAGGTCCTCC ((((((....)))..)))	50.2	-17.5
GGAACCGAAAGGTCTTCC ((((((....)))..)))	38.7	-20.3
GGAACCGAAAGGTTATCC ((((((....)))..)))	35.9	-11.8
GGAACCGAAAGGTTGTCC ((((((....)))..)))	36.1	-11.5
GGAACCGAAAGGTTTTCC ((((((....)))..)))	35.6	-12.6
GGAACCGCGAAAGCGTCC (((..(((....))))))	26.3	-7.7
GGAACCGGAAACAGTTCC (((((.(....).)))))	40	-28.4
GGAACCGGAAACGGCTCC (((.(((....))).)))	50	-28.5
GGAACGAAAGTTCC (((((....)))))	64.3	-33.3
GGAACGCGAAAGCGATCC (((.(((....))).)))	59	-27.4
